Legend:
[1] = Cmax in Wistar rat plasma at 10 mg/kg, po by HPLC analysis; assay type: ADME, organism-based; design: dose 10 mg/kg, route oral
[2] = MRT (0 to 72 hrs) in Wistar rat liver at 15 mg/kg, po by HPLC analysis; assay type: ADME, organism-based
Outline: (§1)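 Male Wistar rats (180 ± 20 g) received a single oral dose of 10, 15 or 30 mg/kg. Tissues were collected at 0, 0.5, 1, 2, 4, 6, 8, 12, 24, 48 and 72 h (n = 6 per point). Samples of 0.25 g were rinsed, then homogenized in saline (0.25 g/1 mL) and centrifuged at 10,000 × g. Supernatant was methanol-extracted, dried under nitrogen at 50 °C and reconstituted in methanol. Analysis was by C18 HPLC (acetonitrile 60% / water 40%, 1.0 mL/min).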

[3] = MRT (0 to 72 hrs) in Wistar rat spleen at 15 mg/kg, po by HPLC analysis; assay type: ADME, organism-based; outline: as §1
[4] = Cmax in Wistar rat kidney at 15 mg/kg, po by HPLC analysis; assay type: ADME, organism-based; design: dose 15 mg/kg, route oral
Outline: (§2)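 Tissue distribution in male Wistar rats given oral 10, 15 or 30 mg/kg; heart, liver, spleen, lung, kidney and brain collected predose and 0.5–72 h post-dose (n = 6 per time). Tissue rinsed in saline, homogenised 0.25 g/1 mL saline, methanol extraction, dried under nitrogen, reconstituted in methanol. Analysis by reverse-phase C18 HPLC, acetonitrile/water 60:40, 1.0 mL/min, ambient temperature.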

[5] = AUC (0 to infinity) in Wistar rat kidney at 15 mg/kg, po by HPLC analysis; assay type: ADME, organism-based; design: dose 15 mg/kg, time infinity, route oral
Outline: (§3)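 Wistar rats (180 ± 20 g) were dosed orally at 10, 15 or 30 mg/kg. Heart, liver, spleen, lung, kidney and brain were collected at 0–72 h (n = 6 per point). Tissue was rinsed, blotted and homogenized in saline (0.25 g/1 mL), then spun at 10,000 × g. Supernatant was methanol-extracted, dried under nitrogen at 50 °C, reconstituted in methanol and run on C18 HPLC (acetonitrile 60%/water 40%, 1.0 mL/min).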

[6] = Tmax in Wistar rat kidney at 15 mg/kg, po by HPLC analysis; assay type: ADME, organism-based; outline: as §1
[7] = AUC (0 to 72 hrs) in Wistar rat brain at 30 mg/kg, po by HPLC analysis; assay type: ADME, organism-based; design: dose 30 mg/kg, time < 72 hr, route oral; outline: as §3
[8] = AUC (0 to 72 hrs) in Wistar rat plasma at 30 mg/kg, po by HPLC analysis; assay type: ADME, organism-based; design: time < 72 hr, dose 30 mg/kg, route oral
Outline: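 Male Wistar rats (180 ± 20 g, n = 6 per group) got one oral dose. Heparinized blood was taken by retro-orbital puncture before dosing and at 0.5–72 h. Plasma was spun at 4000 × g, 4 °C, 10 min, spiked with internal standard and protein-precipitated with acetonitrile. Analysis was reverse-phase C18 HPLC (0.02 mol/L KH2PO4 55%/acetonitrile 45%, 1.0 mL/min). Calibration used 0.1–10 µg/mL, peak-height ratio, weighting concentration^-2.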

[9] = Toxicity in ig dosed ICR mouse assessed as mortality after 2 weeks; assay type: organism-based; conditions: in vivo, po
[10] = AUC (0 to 72 hrs) in Wistar rat brain at 10 mg/kg, po by HPLC analysis; assay type: ADME, organism-based; design: time < 72 hr, dose 10 mg/kg, route oral; outline: as §3
[11] = Cmax in Wistar rat lung at 10 mg/kg, po by HPLC analysis; assay type: ADME, organism-based; design: dose 10 mg/kg, route oral; outline: as §2
[12] = MRT (0 to 72 hrs) in Wistar rat kidney at 15 mg/kg, po by HPLC analysis; assay type: ADME, organism-based; outline: as §2
[13] = Cmax in Wistar rat kidney at 30 mg/kg, po by HPLC analysis; assay type: ADME, organism-based; design: dose 30 mg/kg, route oral; outline: as §2
[14] = AUC (0 to infinity) in Wistar rat brain at 10 mg/kg, po by HPLC analysis; assay type: ADME, organism-based; design: dose 10 mg/kg, route oral, time infinity; outline: as §3
[15] = Cmax in Wistar rat liver at 10 mg/kg, po by HPLC analysis; assay type: ADME, organism-based; design: dose 10 mg/kg, route oral; outline: as §2
[16] = MRT (0 to 72 hrs) in Wistar rat lung at 10 mg/kg, po by HPLC analysis; assay type: ADME, organism-based; outline: as §1
[17] = Half life in Wistar rat lung at 30 mg/kg, po by HPLC analysis; assay type: ADME, organism-based; outline: as §2
[18] = Half life in Wistar rat Heart at 30 mg/kg, po by HPLC analysis; assay type: ADME, organism-based; outline: as §2
[19] = MRT (0 to infinity) in Wistar rat kidney at 10 mg/kg, po by HPLC analysis; assay type: ADME, organism-based; outline: as §1
[20] = MRT (0 to 72 hrs) in Wistar rat plasma at 15 mg/kg, po by HPLC analysis; assay type: ADME, organism-based
Outline: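 Male Wistar rats (180 ± 20 g), 6 per dose group, each given a single oral dose. Blood was drawn by retro-orbital puncture into heparin at predose and at 0.5, 1, 2, 4, 6, 8, 12, 24, 48 and 72 h, then spun at 4000 × g and 4 °C. Plasma with internal standard was acetonitrile-precipitated, filtered and run on reverse-phase C18 HPLC (0.02 mol/L KH2PO4 55% / acetonitrile 45%, 1.0 mL/min). Calibration standards were 0.1–10 µg/mL, fitted by peak-height ratio with 1/conc² weighting.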

[21] = AUC (0 to 72 hrs) in Wistar rat Heart at 15 mg/kg, po by HPLC analysis; assay type: ADME, organism-based; design: time < 72 hr, dose 15 mg/kg, route oral; outline: as §3
[22] = AUC (0 to infinity) in Wistar rat Heart at 10 mg/kg, po by HPLC analysis; assay type: ADME, organism-based; design: dose 10 mg/kg, time infinity, route oral; outline: as §3
Rattus norvegicus = test: Toxicity in rat model assessed as effect on heart rate at 10 to 15 mg/kg, po up to 24 hrs; assay type: organism-based; conditions: in vivo
[23] = Tmax in Wistar rat spleen at 30 mg/kg, po by HPLC analysis; assay type: ADME, organism-based
[24] = MRT (0 to infinity) in Wistar rat spleen at 30 mg/kg, po by HPLC analysis; assay type: ADME, organism-based; outline: as §1
[25] = AUC (0 to 72 hrs) in Wistar rat Heart at 30 mg/kg, po by HPLC analysis; assay type: ADME, organism-based; design: time < 72 hr, dose 30 mg/kg, route oral; outline: as §3
[26] = Cmax in Wistar rat plasma at 30 mg/kg, po by HPLC analysis; assay type: ADME, organism-based; design: dose 30 mg/kg, route oral
Mus musculus = test: Toxicity in ICR mouse assessed as change in body weight at 1200 mg/kg, po after 2 weeks; assay type: organism-based; conditions: in vivo, 336 h
[27] = MRT (0 to infinity) in Wistar rat Heart at 15 mg/kg, po by HPLC analysis; assay type: ADME, organism-based; outline: as §1
[28] = Cmax in Wistar rat brain at 15 mg/kg, po by HPLC analysis; assay type: ADME, organism-based; design: dose 15 mg/kg, route oral; outline: as §3
[29] = Cmax in Wistar rat spleen at 10 mg/kg, po by HPLC analysis; assay type: ADME, organism-based; design: dose 10 mg/kg, route oral; outline: as §2
[30] = MRT (0 to 72 hrs) in Wistar rat Heart at 30 mg/kg, po by HPLC analysis; assay type: ADME, organism-based; outline: as §2
[31] = Tmax in Wistar rat brain at 15 mg/kg, po by HPLC analysis; assay type: ADME, organism-based; outline: as §1
[32] = Tmax in Wistar rat Heart at 10 mg/kg, po by HPLC analysis; assay type: ADME, organism-based; outline: as §1
[33] = Cmax in Wistar rat lung at 30 mg/kg, po by HPLC analysis; assay type: ADME, organism-based; design: dose 30 mg/kg, route oral; outline: as §2
[34] = Toxicity in ICR mouse assessed as mortality at 1875 mg/kg, ig after 2 weeks; assay type: organism-based; conditions: in vivo, po
[35] = AUC (0 to infinity) in Wistar rat brain at 15 mg/kg, po by HPLC analysis; assay type: ADME, organism-based; design: dose 15 mg/kg, time infinity, route oral; outline: as §3

CCCCC1=NC2(CCCC2)C(=O)N1Cc1ccc2c(ccn2-c2ccccc2-c2nnn[nH]2)c1
Cmax [1]: 0.856 µg/mL
MRT last [2]: 4.77 h
MRT last [3]: 9.71 h
Cmax [4]: 0.21 µg/mL
AUC(0-inf) [5]: 7.69 µg·h/mL
Tmax [6]: 2.33 h
AUC(0-t) at 72 h [7]: 1.79 µg·h/mL
AUC(0-t) at 72 h [8]: 89.5 µg·h/mL
LD50 at 336 h [9]: 1550 mg/kg
AUC(0-t) at 72 h [10]: 0.346 µg·h/mL
Cmax [11]: 0.0621 µg/mL
MRT last [12]: 19.4 h
Cmax [13]: 0.396 µg/mL
AUC(0-inf) [14]: 0.346 µg·h/mL
Cmax [15]: 0.721 µg/mL
MRT last [16]: 10.6 h
half-life [17]: 2.35 h
half-life [18]: 20.2 h
MRT inf [19]: 25.3 h
MRT last [20]: 10.2 h
AUC(0-t) at 72 h [21]: 5.84 µg·h/mL
AUC(0-inf) [22]: 0.962 µg·h/mL
Activity (Rattus norvegicus): Non-Toxic
Tmax [23]: 2 h
MRT inf [24]: 20.4 h
AUC(0-t) at 72 h [25]: 7.36 µg·h/mL
Cmax [26]: 5.76 µg/mL
Activity (Mus musculus): Non-Toxic
MRT inf [27]: 23.9 h
Cmax [28]: 0.0933 µg/mL
Cmax [29]: 0.348 µg/mL
MRT last [30]: 16.2 h
Tmax [31]: 4.83 h
Tmax [32]: 4 h
Cmax [33]: 0.396 µg/mL
mortality at 336 h [34]: 60%
AUC(0-inf) [35]: 1.18 µg·h/mL
